High-throughput results as filed in PubChem.
T cruzi inh = inhibitors of intracellular T. cruzi growth, primary screen, luminescence, NIH3T3 host cells; T. cruzi beta-gal in NIH3T3, 90 h; inhibition, % (concentration not given with the values); hit rate 1.4% among 300,000;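 active means mean inhibition across valid replicates above about 55%, limit read from the data; inconclusive means mean below that limit but half or more replicates reach it; inactive means mean below it, under half of replicates reach it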;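 further: signal also drops with host cell toxicity which is not excluded here; higher percent means less beta-gal luminescence so fewer parasites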
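Read-out: Parasite load inhibition, % | Test system: Mouse NIH/3T3 fibroblasts infected with β-gal-expressing T. cruzi Tulahuen C4 | Amount: 5,000 cells/well | Medium: DMEM, 2% fetal bovine serum | Signal: GalScreen β-gal luminescence, detergent lysis, 60 min | Timing: 3 h attach, ≥90 h co-culture | Also added: Tulahuen C4 trypomastigotes, 5000/well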
PfHsp90 yeast 2 = growth inhibition of PfHsp90-expressing yeast, primary screen, antimalarial PfHsp90 inhibitor project, S. cerevisiae, BacTiter-Glo luminescence, single point, set 2; AID 504621, 2011; BacTiter-Glo ATP, 48 h; yeast lacking PDR1 and PDR3 efflux regulators; inhibition, % at 9.4 µM; hit rate 0.32% among 310,000;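 active means every replicate shows inhibition above about 80%, whatever the replicate mean, limit read from the data; inconclusive means mean inhibition reaches the set limit but some replicate falls short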
HSF1 activator = HSF-1 activators, primary screen, NIH3T3-HGL cells, MG132 stress, luminescence, single point; NIH3T3-HGL HSF-1 luciferase reporter, 8 h; 100% = twice DMSO control signal; activation, % at 9 µM; hit rate 1.7% among 300,000; AID 504408, 2011;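 active means mean replicate activation of at least 50% with a set share of replicates each reaching 50%; inconclusive means only one of those two conditions met; inactive means mean below 50% and too few replicates reaching it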
CaV13 ICDI inh = Disruptors of the CACNA1D IQ motif to Ca2+-dependent inactivation inhibitor domain association, primary screening, Förster resonance energy transfer in intact living …. HEK cells, CFP/YFP FRET ICDI-IQ, plate reader, 10 min; percent FRET-ratio fall versus neutral wells. inhibition, % at 12.3 µM. hit rate 0.098% among 340,000;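 active means mean replicate inhibition of at least 30% and at least 1% of replicates passing that level; inconclusive means only one of the two criteria is met; inactive means neither criterion is met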
PvdQ inh = P. aeruginosa PvdQ acylase inhibitors, primary screen, biochemical, fluorescence, plate reader and imaging, single point | purified PvdQ acylase | inhibition, % at 10 µM | hit rate 0.063% among 340,000 | AID 488965, 2010; in the data active means inhibition above about 30%, passing the limit was not always enough; inconclusive means no clear call, values can overlap the other calls
Glyco luc inh = increase of ERlucT glycosylation luciferase signal, primary screen, N-linked glycosylation inhibitor project, D54 ERlucT cells, luminescence, set 2. D54 ERlucT glycosylation luciferase reporter, 24 h; percent of 100 nM tunicamycin response. hit rate 0.23% among 360,000. AID 588692, 2011. reporter increase, % at 12.5 µM;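 active means mean luciferase reporter signal, scaled so untreated is 0 and the glycosylation-blocking control 100, at or above a set limit in every replicate; inconclusive means mean reaches the limit but not every replicate does; inactive means mean below the limit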;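 further: luciferase carries N-glycosylation sites so blocking glycosylation raises the light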
Each line names hits and unclear results; the compound was inactive in the other large screens. Only some compounds are listed: those with a hit (about 3% of all), similar ones and a draw of the others.

C(=N\Nc1ccccn1)/c1ccc2c(c1)OCCO2	HSF1 activator 60.9
Nc1nnc(SCc2ccc(Cl)cc2)s1	none (no result: CaV13 ICDI inh)
COc1cc2c(cc1OC)C(c1cc3cccc(C)c3[nH]c1=O)N(C(=O)c1ccco1)CC2 (centres undefined)	T cruzi inh 58.2
Cc1ccc([C@H]2C[C@]34CN(Cc5ccccc5)S(=O)(=O)[C@H]3C[C@H]2O4)cc1	none (no result: T cruzi inh, PfHsp90 yeast 2, HSF1 activator, PvdQ inh, Glyco luc inh)
O=C(NCCc1ccncc1)Nc1ccc(Cl)c(Cl)c1	T cruzi inh 68, HSF1 activator inconclusive
C/C(Cn1cnc([N+](=O)[O-])n1)=N\NC(=O)c1ccccc1O	T cruzi inh 56
CC(=O)N1CCN(c2ccc(NC(=O)c3ccc([N+](=O)[O-])o3)cc2Cl)CC1	none
Cc1cc(C)nc(N(C#N)Cc2cccc3ccccc23)n1	none
c1ccc(C(c2ccccc2)c2noc(CN3CCC(c4ccncc4)CC3)n2)cc1	T cruzi inh 61 (no result: PfHsp90 yeast 2)
CN1C=C/C(=C\c2cc[n+](C)c3ccccc23)c2ccccc21	T cruzi inh 56
CNc1ncn(-c2c(C)cccc2C)c(=O)n1	none (no result: T cruzi inh, PfHsp90 yeast 2, HSF1 activator, PvdQ inh, Glyco luc inh)
Cc1ccc(-c2ccnc(-c3ccc(O)cc3)n2)cc1	HSF1 activator 65
CCOC(=O)c1cc(-c2ccc(F)cc2)n(CCC(=O)NC2CCN(Cc3ccccc3)CC2)c1C	T cruzi inh 77.8
Cc1cc(Cl)cc(C)c1OCCCCn1ccnc1	T cruzi inh inconclusive
COc1ccc(CNc2nc3ccccc3n2CCN2CCCCC2)cc1	none
CCN1C(=O)C(CC(=O)Nc2ccc(Br)cc2)N(CCCc2ccccc2)C1=S (centres undefined)	T cruzi inh 56
Cc1nn(-c2ccccc2)c(Cl)c1C1C(C#N)=C(N)Oc2c1c(C)nn2-c1ccccc1 (centres undefined)	none
CCN(CC)CCSc1nnc2c3cc(C)ccc3n(Cc3ccccc3)c2n1	T cruzi inh 58 (no result: PfHsp90 yeast 2, PvdQ inh)
NC(=O)c1ccc(NC(=O)COC(=O)CCC2CCCC2)cc1	none (no result: T cruzi inh, PfHsp90 yeast 2, HSF1 activator, PvdQ inh)
ON=C1C2CC=C(c3ccccc3)C1CCC2 (centres undefined)	none (no result: T cruzi inh, HSF1 activator)
O=C(NCc1ccccc1)C(C1CC1)n1c(Cc2cc(F)cc(F)c2)nc2ccccc21 (centres undefined)	none (no result: T cruzi inh, PfHsp90 yeast 2, HSF1 activator, PvdQ inh, Glyco luc inh)
COc1ccc(/C=C/C(=O)c2ccc(C(=O)/C=C/c3ccc(OC)c(OC)c3)cc2)cc1OC	T cruzi inh inconclusive
CC1CCC(NC(=O)CN2C(=O)C3CC=CCC3C2=O)CC1 (centres undefined)	none (no result: T cruzi inh, HSF1 activator)
O=C(O)Cc1sc(N/N=C\c2ccccc2)nc1-c1ccccc1	HSF1 activator 60
c1ccc(CCNc2nc3ccccc3s2)cc1	HSF1 activator 55.9
C=CCOc1ccccc1CN1CCCC(CCC(=O)N(C)CCc2ccccn2)C1 (centres undefined)	T cruzi inh 56.4
COC(=O)[C@]12C[C@H](CC(=O)NCc3ccc(OC)c(OC)c3)C(=O)N(Cc3ccc4c(c3)OCO4)C1=C[C@H](COCc1ccccc1)O[C@@H]2C	none (no result: T cruzi inh, PfHsp90 yeast 2, HSF1 activator, PvdQ inh, Glyco luc inh)
CC(C)[C@H](NC(=O)c1ccc(Cl)cc1Cl)C(=O)N1CCC[C@H]1C(=O)NCc1ccccc1	none (no result: T cruzi inh, PfHsp90 yeast 2, HSF1 activator, PvdQ inh, Glyco luc inh)
Oc1ccccc1C=NNC(=S)NC1CC2C=CC1C2 (centres undefined)	none (no result: T cruzi inh, PfHsp90 yeast 2, HSF1 activator, PvdQ inh)
Cc1ccc(S(=O)(=O)ON2C(=O)c3ccccc3C2=O)c(C)c1	none (no result: T cruzi inh, HSF1 activator)
Cc1cc(Cl)ccc1C(=O)C1CCCN(C(=O)c2cscn2)C1 (centres undefined)	none
CC(C)(C)C(=O)C(Cl)C(=O)Nc1ccccc1 (centres undefined)	PfHsp90 yeast 2 107
Cc1ccc(NC(=O)COC(=O)C2(CC(=O)NC(C)C)CCCC2)cc1C	none (no result: T cruzi inh, HSF1 activator)
Cc1ccc(CN2CCN(CC(=O)N=Nc3c(O)[nH]c4ccccc34)CC2)cc1	T cruzi inh 57.7
